Assay results collected from several papers.
Lines come from different studies, so protocols differ.
PIK3CA: Phosphatidylinositol 4,5-bisphosphate 3-kinase catalytic subunit alpha isoform (PIK3CA, Homo sapiens, UniProt P42336)
PIK3CA E545K: Phosphatidylinositol 4,5-bisphosphate 3-kinase catalytic subunit alpha isoform (PIK3CA, Homo sapiens, UniProt P42336, E545K)
PIK3CA E542K: Phosphatidylinositol 4,5-bisphosphate 3-kinase catalytic subunit alpha isoform (PIK3CA, Homo sapiens, UniProt P42336, E542K)

Structure (SMILES) | target | read-out | mode | method | concentration | measurement | value
C#Cc1cc(-c2cc(Nc3nc(N[C@@H](C)c4ccc(F)cn4)ncc3Cl)n[nH]2)ccc1C=O | PIK3CA | enzyme activity | inhibitor |  | 0.2 µM | inhibition | 7.89%
Cc1cc(O)c(-c2ccc([C@@H](C)CN(C)C)cc2)c2c1[nH]c(=O)c1sccc12 | PIK3CA | enzyme activity | inhibitor |  | 0.1 µM | inhibition | -4.62%
CO[C@@H]1[C@H](N(C)C(=O)c2ccccc2)C[C@H]2O[C@]1(C)n1c3ccccc3c3c4c(c5c6ccccc6n2c5c31)C(=O)NC4 | PIK3CA E545K | enzyme activity | inhibitor |  | 1 µM | inhibition | 0%
C1=C/COCc2cc(ccc2OCCN2CCCC2)Nc2nccc(n2)-c2cccc(c2)COC/1 | PIK3CA E542K | binding |  |  | 0.1 µM | remaining binding | 68%
CC(C)S(=O)(=O)c1ccc2nccc(Nc3ccc4sc(C5CCCC5)nc4c3)c2c1 | Phosphatidylinositol 4,5-bisphosphate 3-kinase catalytic subunit alpha isoform, with p85 (PIK3CA, Homo sapiens, UniProt P42336) | enzyme activity | inhibitor |  | 1 µM | activity vs control | 98.5%
C=CC(=O)N1CCC[C@@H](n2nc(-c3ccc(Oc4ccccc4)cc3)c3c(N)ncnc32)C1 | Phosphatidylinositol 4,5-bisphosphate 3-kinase catalytic subunit alpha isoform (PIK3CA, Homo sapiens, UniProt P42336, I800L) | enzyme activity | inhibitor |  | 1 µM | inhibition | 8%
C#Cc1cnc(Nc2ccnc(CO)c2)nc1Nc1ccccc1S(C)(=O)=NC#N (stereo not shown) | PIK3CA | cell-free assay |  |  | 1 µM | remaining signal | 100%
Cc1ccc(NC(=O)c2ccnc(C(F)(F)F)c2)cc1-c1cc(OCCO)nc(N2CCOCC2)c1 | Phosphatidylinositol 4,5-bisphosphate 3-kinase catalytic subunit alpha isoform (PIK3CA, Homo sapiens, UniProt P42336, H1047L) | binding |  |  | 1 µM | remaining binding | 98%
CCCCC(=O)Nc1ccc(-c2ccc3ncn(CCC)c(=O)c3c2)cn1 | PIK3CA E542K | binding |  | competition with immobilised ligand | 0.5 µM | remaining binding | 96%
COc1ccc2[nH]c3c4[nH]c5ccc(OC)cc5c4c4c(c3c2c1)C(=O)NC4=O | PIK3CA E542K | binding |  |  | 1 µM | remaining binding | 92%
C=CC(=O)N1CCC([C@@H]2CCNc3c(C(N)=O)c(-c4ccc(Oc5ccccc5)cc4)nn32)CC1 | PIK3CA | enzyme activity | inhibitor |  | 1 µM | inhibition | 0%
C[C@H]1CC[C@H](n2c3cnccc3c3cnc(Nc4ccc5c(n4)CCN(C(=O)CO)C5)nc32)CC1 | PIK3CA E545K | cell-free assay |  |  | 1 µM | remaining signal | 100%
CC#CC(=O)N1CCC[C@H]1c1nc(-c2ccc(C(=O)Nc3ccccn3)cc2)c2c(N)nccn12 | Phosphatidylinositol 4,5-bisphosphate 3-kinase catalytic subunit alpha isoform (PIK3CA, Homo sapiens, UniProt P42336, C420R) | enzyme activity | inhibitor |  | 1 µM | inhibition | 17%
